# Results from ChEMBL document CHEMBL1155047, “Isolation, structure, and antibacterial activity of phaeosphenone from a Phaeosphaeria sp. discovered by antisense strategy” (J Nat Prod, 2008).
# The source made the active and inactive calls. No cut-off for these calls is given here.
# How the values were obtained:
# Enterococcus faecalis = assay: Antimicrobial activity against vancomycin-sensitive and macrolide-resistant Enterococcus faecalis CL8516; format: functional
# How it was run: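 Broth microdilution MIC under NCCLS guidelines in cation-adjusted Mueller Hinton broth unless stated otherwise; inoculum 10^5 CFU/mL; 2-fold serial compound dilutions in growth medium; 37 °C for 20 h. MIC read as lowest concentration preventing visible growth; a value for 80% growth inhibition also reported.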
# Staphylococcus aureus [1] = assay: Antimicrobial activity against Staphylococcus aureus RN450 carrying plasmid S1-782B bearing antisense […] RNA assessed as zone size at 31.25 ug/ml by two-plate differential sensitivity assay; format: functional; details: read-out: IZ
# How it was run: (§1)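 The S. aureus RN450 strains carry plasmid S1-782B, either with rpsD antisense RNA or with empty vector (control). Overnight cultures are grown in Miller's LB with 34 µg/mL chloramphenicol at 37 °C, 220 rpm, for 18–20 h. They are seeded 1:1000 of OD 3.0 into LB agar with 0.2% glucose and 15 µg/mL chloramphenicol; 12 mM xylose is added for the antisense strain only. Samples go into wells at 2-fold dilutions from 500 to 31.25 µg/mL. Zones are read after 18 h at 37 °C.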
# Staphylococcus aureus [2] = assay: Antimicrobial activity against Staphylococcus aureus RN450 assessed as zone size at 500 ug/ml by two-plate differential sensitivity assay; format: functional; details: read-out: IZ; how it was run: as §1
# Streptococcus pneumoniae [3] = assay: Antimicrobial activity against penicillin, quinoline and macrolide-sensitive Streptococcus pneumoniae CL2883 in isosensitet medium; format: functional
# How it was run: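 Pneumococcal broth MIC run in Isosensitest medium with 2-fold serial compound dilutions, 37 °C for 20 h. The reading is the lowest concentration with no visible growth.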
# Staphylococcus aureus [4] = assay: Antimicrobial activity against methicillin-sensitive Staphylococcus aureus MB2865; format: functional
# How it was run: (§2)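 Broth microdilution under NCCLS guidelines, with 2-fold serial compound dilutions. Cells are incubated at 37 °C for 20 h. MIC is the lowest concentration that prevents visible growth. The concentration giving 80% growth inhibition is also reported.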
# Haemophilus influenzae = assay: Antimicrobial activity against ampicillin, quinoline and macrolide-sensitive Haemophilus influenzae MB4572; format: functional; how it was run: as §2
# Staphylococcus aureus [5] = assay: Antimicrobial activity against Staphylococcus aureus RN450 assessed as zone size at 31.25 ug/ml by two-plate differential sensitivity assay; format: functional, organism-based; how it was run: as §1
# Staphylococcus aureus [6] = assay: Antimicrobial activity against Staphylococcus aureus RN450 carrying plasmid S1-782B bearing antisense […] RNA assessed as zone size at 500 ug/ml by two-plate differential sensitivity assay; format: functional; details: read-out: IZ; how it was run: as §1
# Escherichia coli = assay: Antimicrobial activity against wild type Escherichia coli MB2884; format: functional; how it was run: as §2
# Staphylococcus aureus [7] = assay: Antimicrobial activity against methicillin-sensitive Staphylococcus aureus ATCC 29213; format: functional; how it was run: as §2
# Staphylococcus aureus [8] = assay: Antimicrobial activity against methicillin-sensitive Staphylococcus aureus MB2865 in presence of human serum; format: functional
# Bacillus subtilis = assay: Antimicrobial activity against wild type Bacillus subtilis MB964; format: functional; how it was run: as §2
# Streptococcus pneumoniae [9] = assay: Antimicrobial activity against penicillin, quinoline and macrolide-sensitive Streptococcus pneumoniae CL2883 in CAMHB and 2.5 % lysed horse serum medium; format: functional; details: in the assay text read “lysed horse blood” for “lysed horse serum”
# How it was run: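 Broth MIC with 2-fold serial dilution in cation-adjusted Mueller Hinton broth plus 2.5% lysed horse blood, incubated 20 h at 37 °C, NCCLS guidelines. Endpoint is no visible growth.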
# Candida albicans = assay: Antimicrobial activity against wild type Candida albicans MY1055; format: functional; how it was run: as §2
# Staphylococcus aureus [10] = assay: Inhibition of Staphylococcus aureus RNA synthesis; format: functional, organism-based
# How it was run: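 Mid-log S. aureus (A600 0.5–0.6) is exposed to increasing compound concentrations for 20 min at 37 °C with 1 µCi/mL 5,6-[3H]uracil. The reaction is stopped with 10% trichloroacetic acid, and cells are collected on glass-fibre filters. Incorporated label is counted by scintillation.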
Structure (SMILES),MIC (Enterococcus faecalis),zone of inhibition at 31.25 µg/mL (Staphylococcus aureus [1]),zone of inhibition at 500 µg/mL (Staphylococcus aureus [2]),MIC (Streptococcus pneumoniae [3]),MIC (Staphylococcus aureus [4]),MIC80 (Staphylococcus aureus [4]),MIC (Haemophilus influenzae),Activity (Staphylococcus aureus [5]),zone of inhibition at 500 µg/mL (Staphylococcus aureus [6]),MIC (Escherichia coli),MIC (Staphylococcus aureus [7]),MIC80 (Staphylococcus aureus [7]),MIC (Staphylococcus aureus [8]),MIC (Bacillus subtilis),MIC (Streptococcus pneumoniae [9]),MIC (Candida albicans),IC50 (Staphylococcus aureus [10])
Cc1cc(O)c2c(c1)C(=O)c1c(cc(C)c([C@H]3C[C@@H](O)C4=C(C(=O)C5=C(C4=O)[C@@H](O)CC[C@@H]5O)[C@H]3O)c1O)C2=O [PHAEOSPHENONE],64 µg/mL,7 mm,11.8 mm,8 µg/mL,64 µg/mL,32 µg/mL,> 64 µg/mL,inactive,16 mm,> 64 µg/mL,32 µg/mL,16 µg/mL,> 64 µg/mL,16 µg/mL,64 µg/mL,8 µg/mL,
Cc1cc(O)c2c(c1)C(=O)C1=C(C2=O)[C@@H](O)[C@@H](O)[C@@H](O)C1 [PLEOSPORONE],,,,,,,,,,,,,,,,,6 µg/mL
